Results reported in paper PMC6467756 (Journal of medicinal chemistry, 2019).
“Also recorded” adds a separate entry of the source. Read-outs that look alike come from different tables or passages of the source.

What was measured:
[1] = molecular target: T1, Recombinant human glyoxalase I (GLO1) (Homo sapiens, UniProt Q04760); assay: Human Glyoxalase 1 enzyme assay; format: biochemical; conditions: for GLO1 inhibition compared with 8-MSQ, in words: SAR statement
T1 sequence (Q04760 2-184 limits assumed): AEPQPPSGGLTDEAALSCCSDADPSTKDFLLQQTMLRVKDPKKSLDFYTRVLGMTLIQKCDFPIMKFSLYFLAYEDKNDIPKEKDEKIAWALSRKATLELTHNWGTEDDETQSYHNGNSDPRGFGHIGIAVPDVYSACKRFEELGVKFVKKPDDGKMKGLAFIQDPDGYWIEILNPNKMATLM
How it was run: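 Recombinant human GLO1 (40 ng) was preincubated 15–20 min with test compound in 100 mM sodium phosphate, pH 7.0. Substrate was GSH and methylglyoxal (each from 100 mM stock) mixed in buffer and left 20 min at room temperature to form hemithioacetal, then added. DMSO ≤5% final. A240 read every minute for 8 min. Rates were normalized to the uninhibited control (100%) after no-enzyme background subtraction. IC50s were benchmarked against a reference N-hydroxypyridone inhibitor. Library screens used 200 and 50 µM fragment, with a >50% inhibition hit threshold.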

mice = assay: Observational assessment of toxicity after i.p. dosing; format: in vivo
FVB/NJ mice [2] = assay: Forced swim test; format: in vivo; conditions: 12.5 mg/kg i.p., 120 min before test, p=0.041
FVB/NJ mice [3] = assay: Open field test; format: in vivo; conditions: 12.5 mg/kg i.p., 90 min after injection, 30 min test
How it was run: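 Male and female FVB/NJ mice, 108–148 days old, tested in the light phase, were given 12.5 mg/kg i.p. or vehicle ([…]). After 90 min in the home cage, each was placed centrally in a 43×43×33 cm chamber under dim light inside a sound- and light-attenuating box for 30 min of free exploration. An infrared beam grid tracked distance traveled.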

MG levels in brain = assay: Brain methylglyoxal; format: in vivo; conditions: for MG per mg brain tissue: mice, 30-240 min post-dose, vehicle 1.1 ± 0.3
How it was run: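 Separate mouse cohort dosed i.p. at 12.5 or 25 mg/kg. Brains collected at 30, 60, 120 and 240 min post-dose, n=3 per time point. Under isoflurane, mice were perfused transcardially with PBS, then brains were weighed, flash-frozen and stored at −80 °C. Tissue was minced, extracted with acetonitrile, bead-homogenized, centrifuged and filtered (2 µm). MG was quantified by LC-MS/MS against an 11-point 5–5000 ng/mL curve spiked into blank brain, expressed per mg wet tissue.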

human GLO1 = conditions: cited from earlier work

With `CS(=O)(=O)Nc1ccc(N2CCCCC2)c2cccnc12` [Compound 45, N-(5-(Piperidin-1-yl)quinolin-8-yl)methanesulfonamide] the “GLO1 inhibition compared with 8-MSQ, in words” value [1] was “not well tolerated”.

For `CS(=O)(=O)Nc1ccc(-c2ccncc2)c2cccnc12` [Compound 38, N-(5-(Pyridin-4-yl)quinolin-8-yl)methanesulfonamide], the “GLO1 inhibition compared with 8-MSQ, in words” value [1] was “not well tolerated”.

In the case of `O=S(=O)(Nc1ccc(-c2ccc(Cl)cc2)c2cccnc12)c1ccccn1` [Compound 48, N-(5-(4-Chlorophenyl)quinolin-8-yl)pyridine-2-sulfonamide], the observed toxicity (mice; i.p. doses of 50 mg/kg and higher) is reported as “visibly toxic”.

In the case of `CS(=O)(=O)Nc1ccc(-c2cncnc2)c2cccnc12` [Compound 39, N-(5-(Pyrimidin-5-yl)quinolin-8-yl)methanesulfonamide], the “GLO1 inhibition compared with 8-MSQ, in words” value [1] is reported as “not well tolerated”.

With `COc1cc(CCc2cc(NS(=O)(=O)c3ccccn3)c3ncccc3c2)cc(OC)c1` [Compound 60, N-(6-(3,5-Dimethoxyphenethyl)quinolin-8-yl)pyridine-2-sulfonamide] the “observational assessment of toxicity” value (mice; doses up to 100 mg/kg i.p.) was “no adverse responses”, the “immobility in the FST vs vehicle” value (FVB/NJ mice [2]) was “reduction in percent immobility; also recorded: significant decrease in the time spent immobile; also recorded: reduced immobility” and the “locomotor activity in open field vs vehicle” value (FVB/NJ mice [3]) was “no effect”. For the same molecule, the “increase of MG levels in brain vs vehicle-treated mice” value (MG levels in brain; 12.5 mg/kg i.p., between 30 and 240 min post-dose) was “approximately 11 fold”, the “MG per mg brain tissue” value (MG levels in brain; 12.5 mg/kg i.p.) was 11.8±4.1 ng/mg of brain tissue and the “MG per mg brain tissue” value (MG levels in brain; 25 mg/kg i.p.) was 14.1±3.1 ng/mg of brain tissue. For the same molecule, the “increase in brain MG levels compared to vehicle-treated mice” value (MG levels in brain; summary statement in discussion) was over 10 fold.

In the case of `Cc1ccc2cccc(NS(=O)(=O)c3ccccc3)c2n1` [Compound 9, N-(2-Methylquinolin-8-yl)benzenesulfonamide], the “GLO1 inhibition compared with 8-MSQ, in words” value [1] is reported as “slight increase in inhibition”.

In the case of `O=c1cc(-c2ccccc2)cc(-c2ccccc2)n1O` [Chugai-1, 1-hydroxy-4,6-diphenylpyridin-2(1H)-one, reference compound], the IC50 [1] is listed as 1.9 ± 0.2 µM and the IC50 (human GLO1; value reported in the original literature report) is listed as 1.19 µM.

For `COCCCn1ccc2cc(-c3cc(-c4ccccc4)cc(=O)n3O)cnc21` [Chugai-3d], the IC50 (human GLO1; reported by Chugai Pharmaceuticals) is given as 0.011 µM.

With `O=S(=O)(Nc1cccc2cccnc12)c1ccccn1` [Compound 23, N-(Quinolin-8-yl)pyridine-2-sulfonamide] the “improvement in inhibition relative to 8-MSQ” value ([1]; ratio of IC50 values vs 8-MSQ) was ~ 14 fold.

For `CS(=O)(=O)Nc1cccc2cccnc12` [Compound 8-MSQ, N-(Quinolin-8-yl)methanesulfonamide], the “inhibition in second MBP library screening” value ([1]; fragment concentration 50 μM) was “essentially complete inhibition”.

With `COc1ccccc1S(=O)(=O)Nc1cccc2cccnc12` [Compound 17, 2-Methoxy-N-(quinolin-8-yl)benzenesulfonamide] the “GLO1 inhibition compared with 8-MSQ, in words” value [1] was “not tolerated”.

With `CS(=O)(=O)Nc1ccc(N2CCOCC2)c2cccnc12` [Compound 46, N-(5-Morpholinoquinolin-8-yl)methanesulfonamide] the “GLO1 inhibition compared with 8-MSQ, in words” value [1] was “not well tolerated”.

With `O=S(=O)(Nc1cccc2cccnc12)c1ccccc1` [Compound 8, N-(Quinolin-8-yl)benzenesulfonamide] the “improvement in inhibition relative to 8-MSQ” value ([1]; ratio of IC50 values vs 8-MSQ) was 2 fold.

In the case of `N#Cc1ccccc1S(=O)(=O)Nc1cccc2cccnc12` [Compound 20, 2-Cyano-N-(quinolin-8-yl)benzenesulfonamide], the “GLO1 inhibition compared with 8-MSQ, in words” value [1] is reported as “not tolerated”.

For `Cc1ccc2cccc(NS(C)(=O)=O)c2n1` [Compound 7, N-(2-Methylquinolin-8-yl)methanesulfonamide], the “loss of affinity compared to 8-MSQ” value ([1]; ratio of IC50 values vs 8-MSQ) was ~ 2 fold.
